Experimental data: paper PMC7614232 (Organic & biomolecular chemistry, 2022)
Read-outs that look alike come from different tables or passages of the source.

Tests used:
[1] = molecular target: T1, AMAN-2 (Golgi α-mannosidase) (Caenorhabditis elegans, UniProt Q2PJ74); experiment: α-mannosidase inhibition assay with pNP-Man, AMAN-2; assay type: biochemical; conditions: for SI^b = IC50(JBMan)/IC50(AMAN-2): selectivity index
T1 sequence (Q2PJ74 27-1145): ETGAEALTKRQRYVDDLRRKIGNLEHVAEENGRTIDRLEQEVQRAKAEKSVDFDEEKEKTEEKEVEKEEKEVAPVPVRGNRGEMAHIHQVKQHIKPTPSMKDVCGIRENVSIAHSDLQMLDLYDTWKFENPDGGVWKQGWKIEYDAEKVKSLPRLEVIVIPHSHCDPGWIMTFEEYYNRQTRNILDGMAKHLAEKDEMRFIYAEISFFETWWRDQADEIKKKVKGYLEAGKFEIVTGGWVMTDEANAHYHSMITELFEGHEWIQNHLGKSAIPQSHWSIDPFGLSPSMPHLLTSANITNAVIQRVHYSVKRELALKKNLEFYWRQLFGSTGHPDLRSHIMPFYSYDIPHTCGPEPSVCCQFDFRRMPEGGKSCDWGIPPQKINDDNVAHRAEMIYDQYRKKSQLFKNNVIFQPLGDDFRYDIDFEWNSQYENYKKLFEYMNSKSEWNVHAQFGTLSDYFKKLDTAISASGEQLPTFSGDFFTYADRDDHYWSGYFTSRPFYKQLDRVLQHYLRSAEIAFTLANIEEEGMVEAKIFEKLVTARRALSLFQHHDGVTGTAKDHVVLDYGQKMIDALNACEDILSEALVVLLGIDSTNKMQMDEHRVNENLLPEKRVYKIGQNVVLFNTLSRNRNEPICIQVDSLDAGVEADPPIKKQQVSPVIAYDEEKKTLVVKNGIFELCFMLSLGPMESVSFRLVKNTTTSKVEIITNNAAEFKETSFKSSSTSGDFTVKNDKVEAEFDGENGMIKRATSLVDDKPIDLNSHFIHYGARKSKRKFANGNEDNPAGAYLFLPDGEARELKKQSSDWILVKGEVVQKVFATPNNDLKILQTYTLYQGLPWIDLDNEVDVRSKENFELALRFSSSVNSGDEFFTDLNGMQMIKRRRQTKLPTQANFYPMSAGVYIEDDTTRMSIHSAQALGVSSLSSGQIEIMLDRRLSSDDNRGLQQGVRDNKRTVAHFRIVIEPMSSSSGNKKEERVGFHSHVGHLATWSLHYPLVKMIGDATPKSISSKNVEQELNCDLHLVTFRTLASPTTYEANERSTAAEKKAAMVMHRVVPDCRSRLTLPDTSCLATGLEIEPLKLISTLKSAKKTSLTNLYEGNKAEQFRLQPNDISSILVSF

[2] = molecular target: T2, JBMan (Jack bean α-mannosidase) (Canavalia ensiformis, UniProt C0HJB3); experiment: α-mannosidase inhibition assay with pNP-Man, JBMan; assay type: biochemical
T2 sequence (C0HJB3 1-981): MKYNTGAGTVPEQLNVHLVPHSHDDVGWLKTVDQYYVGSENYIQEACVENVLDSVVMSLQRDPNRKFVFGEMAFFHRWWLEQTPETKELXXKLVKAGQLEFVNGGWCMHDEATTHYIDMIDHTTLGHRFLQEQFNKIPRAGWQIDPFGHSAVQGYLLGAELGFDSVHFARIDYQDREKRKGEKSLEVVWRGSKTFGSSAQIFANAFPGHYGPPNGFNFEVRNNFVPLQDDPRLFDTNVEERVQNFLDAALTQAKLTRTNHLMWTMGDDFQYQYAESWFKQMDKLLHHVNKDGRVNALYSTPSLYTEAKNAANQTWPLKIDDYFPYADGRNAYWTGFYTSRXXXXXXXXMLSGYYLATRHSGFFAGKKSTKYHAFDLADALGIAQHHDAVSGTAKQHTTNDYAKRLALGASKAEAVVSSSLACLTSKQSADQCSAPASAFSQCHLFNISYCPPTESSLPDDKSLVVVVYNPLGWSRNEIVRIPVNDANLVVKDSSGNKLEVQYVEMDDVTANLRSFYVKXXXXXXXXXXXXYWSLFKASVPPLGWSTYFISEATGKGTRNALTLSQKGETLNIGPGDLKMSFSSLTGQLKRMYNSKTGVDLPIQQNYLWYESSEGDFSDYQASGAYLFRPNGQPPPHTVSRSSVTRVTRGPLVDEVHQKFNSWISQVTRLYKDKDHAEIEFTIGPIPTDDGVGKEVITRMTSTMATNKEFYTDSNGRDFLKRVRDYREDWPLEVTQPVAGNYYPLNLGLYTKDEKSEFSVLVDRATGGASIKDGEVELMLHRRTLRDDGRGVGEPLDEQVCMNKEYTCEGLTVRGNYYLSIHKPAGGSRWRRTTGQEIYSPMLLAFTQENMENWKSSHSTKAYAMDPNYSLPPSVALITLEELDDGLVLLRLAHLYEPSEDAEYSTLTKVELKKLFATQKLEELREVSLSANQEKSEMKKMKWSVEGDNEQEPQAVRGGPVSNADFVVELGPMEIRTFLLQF
Summary of the method: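 Commercial jack bean α-mannosidase (0.05 μg protein) in 50 mM acetate buffer, pH 5.0. Compound taken from a 50 mM DMSO solution, diluted in water, and preincubated with enzyme 5 min at rt. pNP-Man was added and the reaction ran 1-2 h at 37 °C. Stopped with 0.5 M sodium carbonate; p-nitrophenol read at 405 nm. […] Three independent experiments in duplicate.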

[3] = read-out: IC50 AMAN-2, 2 mM pNP-Man, pH 6.0
[4] = read-out: Ki AMAN-2, Dixon plots, pNP-Man 0.5-4 mM, pH 6.0
[5] = read-out: IC50 JBMan, 2 mM pNP-Man, pH 5.0
[6] = read-out: Ki JBMan, Dixon plots, pNP-Man 0.5-4 mM, pH 5.0

SI^b = IC50(JBMan)/IC50(AMAN-2) [1] | IC50 [1, 3] [µM] | Ki [1, 4] [µM] | IC50 [2, 5] [µM] | Ki [2, 6] [µM] | IC50 ([1]; read-out: IC50 AMAN-2, 2 mM pNP-Man, pH 6.0, listed as N-2-naphtylmethyl) [µM] | Ki [1] [µM] | Ki [2] [µM] | SMILES | IC50 [1] [µM] | IC50 [2] [µM]
9 | 12.5 ± 0.1 | 10.3 | 115 ± 6.7 | 52.4 | – | – | – | Cl.N=C(N)NCc1ccc(CN2C[C@@H](O)[C@@H](O)[C@H]2CO)cc1 [Compound 9, 1,4-Dideoxy-N-4-guanidinomethylbenzyl-1,4-imino-d-lyxitol hydrochloride] | – | –
269 | 3.5 ± 0.1 | – | 940 ± 24 | – | – | – | – | OCC1C(O)C(O)CN1Cc1ccc(I)cc1 (stereo not drawn) [Compound 16, 1,4-Dideoxy-1,4-imino-N-4-iodobenzyl-d-lyxitol] | – | –
812 | 2.4 ± 0.1 | – | 1950 ± 250 | – | 7.6 | – | – | OC[C@@H]1[C@H](O)[C@H](O)CN1Cc1ccc2ccccc2c1 [Compound 17, 1,4-Dideoxy-1,4-imino-N-(naphthalen-2-ylmethyl)-d-lyxitol] | – | –
86 | 0.21 ± 0.1 | 0.15 | 18 ± 1.7 | 6.5 | – | – | – | OCC1C(O)C(O)CN1CCc1cccc2ccccc12 (stereo not drawn) [Compound 18, 1,4-Dideoxy-1,4-imino-N-(2-(naphthalen-1-yl)ethyl)-d-lyxitol] | – | –
3 | – | – | – | – | – | – | – | Cl.N=C(N)NCCCCCCCCCCN1C[C@@H](O)[C@@H](O)[C@H]1CO [Compound 25, 1,4-Dideoxy-N-(10-guanidinodecyl)-1,4-imino-d-lyxitol hydrochloride] | 2.7 ± 0.1 | 8.3 ± 1.2
3 | – | – | – | – | – | 0.78 | 1.4 | Cl.N=C(N)CCCCCCCCCN1C[C@@H](O)[C@@H](O)[C@H]1CO [Compound 26, N-(9-amidinononyl)-1,4-dideoxy-1,4-imino-d-lyxitol hydrochloride] | 1.4 ± 0.1 | 4.7 ± 1.2

SMILES | SI^b = IC50(JBMan)/IC50(AMAN-2) [1] | IC50 [1, 3] [µM] | Ki [1, 4] [µM] | IC50 [2, 5] [µM] | Ki [2, 6] [µM] | IC50 ([1]; read-out: IC50 AMAN-2, 2 mM pNP-Man, pH 6.0, listed as N-2-naphtylmethyl) [µM] | Ki [1] [µM] | Ki [2] [µM] | IC50 [1] [µM] | IC50 [2] [µM]
OC[C@@H]1[C@H](O)[C@H](O)CN1Cc1ccccc1 [Compound 4, N-Benzyl-1,4-dideoxy-1,4-imino-d-lyxitol] | 124 | – | – | – | – | – | – | – | 8.7 ± 0.1 | 1080 ± 185
OC[C@@H]1[C@H](O)[C@H](O)CN1CC1CCCCC1 [Compound 19, N-Cyclohexylmethyl-1,4-dideoxy-1,4-imino-d-lyxitol] | 75 | – | – | – | – | – | – | – | 17.3 ± 0.1 | 1290 ± 113
OC[C@@H]1[C@H](O)[C@H](O)CN1CC1CCOCC1 [Compound 20] | 30 | 84.3 ± 0.1 | – | 2550 ± 63 | – | – | – | – | – | –
CCCCCCCCCCCCN1C[C@@H](O)[C@@H](O)[C@H]1CO [Compound 21, 1,4-Dideoxy-N-dodecyl-1,4-imino-d-lyxitol] | 9 | – | – | – | – | – | – | – | 2.3 ± 0.1 | 20.3 ± 4.4
